Our source for the IC50 and inhibition values is ChEMBL document CHEMBL1144688, “Gentisyl alcohol derivatives from the marine-derived fungus Penicillium terrestre” (J Nat Prod, 2008).

The IC50 is the concentration at which inhibition is half-maximal. A lower IC50 goes with inhibition by little substance. In general, inhibition refers to the drop in the measured response relative to a control, in per cent. Low values mean a response near the control, high ones a response far below the control.

The test system of one assay is HL-60. The experiment in a line: Cytotoxicity against human HL60 cells by MTT assay. The class given is functional, cell-based. In outline: (§1)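 Cells at 5 × 10^4 cells/mL were preincubated for 24 h, then exposed to compounds in MeOH at various concentrations for 72 h. MTT (5 mg/mL) was added for 4 h, the formazan was dissolved in DMSO, and absorbance was read at 540 nm.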
In general terms: Tetrazolium assays rely on reduction of a dye to a coloured formazan, in cell work by metabolically active cells.

The next assay concerns MOLT-4. As to the kind of experiment: Cytotoxicity against human MOLT4 cells by MTT assay. The class given is functional, cell-based. In short, it runs like this: as §1
In a further assay the test system is A549. As to the kind of experiment: Cytotoxicity against human A549 cells by SRB method. In kind it is functional, cell-based. In outline: (§2)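 Cells were plated at 2 × 10^5 cells/mL and treated with test compounds in MeOH over a concentration range for 24 h. They were then fixed with 12% TCA, stained with 0.4% SRB and read at 515 nm. IC50 was taken from the linear portion of log dose–response curves.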
On the technique in general: The SRB assay estimates cell density from bound dye.

In a further assay the test system is Bel-7402. The experiment in a line: Cytotoxicity against human BEL-7402 cells by SRB method. The class given is functional, cell-based. In outline: as §2
Assay [1] can be described thus: DPPH radical scavenging activity. In kind it is functional. In short, it runs like this:
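Samples dissolved in MeOH were mixed with methanolic DPPH, shaken and left for 30 min. Absorbance was read at 520 nm and percent inhibition calculated. IC50 is the concentration that scavenges 50% of the DPPH radicals.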
Background: Loss of DPPH colour is used to gauge radical scavenging.

In assay [2] the target is Proto-oncogene tyrosine-protein kinase Src (Homo sapiens) (UniProt P12931). As to the kind of experiment: Inhibition of Src kinase at 10 uM by ELISA. In short, it runs like this:
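ELISA on plates precoated with 20 µg/mL poly(Glu,Tyr)4:1, using purified kinase and 5 µM ATP in 50 mM HEPES pH 7.4 with MgCl2, MnCl2, Na3VO4 and DTT, for 1 h at 37 °C. Phosphotyrosine was detected with PY99 antibody, then HRP anti-mouse IgG and o-phenylenediamine/H2O2, read at 490 nm. Inhibition was calculated against the 1% DMSO control, in duplicate.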

In assay [3] the target is Vascular endothelial growth factor receptor 2 (Homo sapiens) (UniProt P35968). The conditions noted are these: at 10 µM.
Vascular endothelial growth factor receptor 2 (Homo sapiens), sequence (P35968 whole entry): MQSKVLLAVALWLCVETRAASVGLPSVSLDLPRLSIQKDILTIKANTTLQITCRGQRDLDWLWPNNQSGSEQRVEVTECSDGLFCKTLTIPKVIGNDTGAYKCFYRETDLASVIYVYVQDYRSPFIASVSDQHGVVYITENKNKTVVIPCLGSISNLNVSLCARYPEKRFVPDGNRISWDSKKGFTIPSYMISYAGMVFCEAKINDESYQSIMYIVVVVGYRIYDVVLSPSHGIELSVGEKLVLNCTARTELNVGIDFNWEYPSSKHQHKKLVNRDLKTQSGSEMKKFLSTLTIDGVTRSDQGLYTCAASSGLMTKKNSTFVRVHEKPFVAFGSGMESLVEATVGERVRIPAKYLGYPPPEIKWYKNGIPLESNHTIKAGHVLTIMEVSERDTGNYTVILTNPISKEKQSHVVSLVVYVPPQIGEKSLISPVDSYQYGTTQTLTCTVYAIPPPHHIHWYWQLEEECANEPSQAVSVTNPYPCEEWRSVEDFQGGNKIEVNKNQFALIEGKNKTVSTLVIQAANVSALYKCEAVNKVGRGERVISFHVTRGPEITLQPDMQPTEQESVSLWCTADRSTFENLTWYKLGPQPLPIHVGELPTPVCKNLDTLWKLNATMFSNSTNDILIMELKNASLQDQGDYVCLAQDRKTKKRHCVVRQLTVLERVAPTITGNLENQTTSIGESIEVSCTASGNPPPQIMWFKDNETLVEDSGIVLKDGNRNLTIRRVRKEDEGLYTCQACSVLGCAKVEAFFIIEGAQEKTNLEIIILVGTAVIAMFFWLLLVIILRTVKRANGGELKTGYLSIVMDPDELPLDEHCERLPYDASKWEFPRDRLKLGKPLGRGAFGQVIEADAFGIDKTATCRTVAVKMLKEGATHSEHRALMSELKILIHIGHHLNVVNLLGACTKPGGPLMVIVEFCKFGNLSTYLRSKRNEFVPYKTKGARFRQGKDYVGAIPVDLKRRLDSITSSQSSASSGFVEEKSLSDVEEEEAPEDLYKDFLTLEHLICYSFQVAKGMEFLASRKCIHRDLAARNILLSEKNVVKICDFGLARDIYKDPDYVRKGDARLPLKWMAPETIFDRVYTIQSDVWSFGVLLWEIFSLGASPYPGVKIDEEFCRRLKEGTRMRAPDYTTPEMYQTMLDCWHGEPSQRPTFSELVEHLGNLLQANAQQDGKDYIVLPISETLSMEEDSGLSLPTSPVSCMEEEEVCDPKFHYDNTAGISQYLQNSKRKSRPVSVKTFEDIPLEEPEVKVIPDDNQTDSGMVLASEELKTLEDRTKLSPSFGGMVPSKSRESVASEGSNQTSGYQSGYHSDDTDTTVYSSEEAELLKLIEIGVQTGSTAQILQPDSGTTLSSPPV

Proto-oncogene tyrosine-protein kinase Src (Homo sapiens), sequence (P12931 2-536 limits assumed): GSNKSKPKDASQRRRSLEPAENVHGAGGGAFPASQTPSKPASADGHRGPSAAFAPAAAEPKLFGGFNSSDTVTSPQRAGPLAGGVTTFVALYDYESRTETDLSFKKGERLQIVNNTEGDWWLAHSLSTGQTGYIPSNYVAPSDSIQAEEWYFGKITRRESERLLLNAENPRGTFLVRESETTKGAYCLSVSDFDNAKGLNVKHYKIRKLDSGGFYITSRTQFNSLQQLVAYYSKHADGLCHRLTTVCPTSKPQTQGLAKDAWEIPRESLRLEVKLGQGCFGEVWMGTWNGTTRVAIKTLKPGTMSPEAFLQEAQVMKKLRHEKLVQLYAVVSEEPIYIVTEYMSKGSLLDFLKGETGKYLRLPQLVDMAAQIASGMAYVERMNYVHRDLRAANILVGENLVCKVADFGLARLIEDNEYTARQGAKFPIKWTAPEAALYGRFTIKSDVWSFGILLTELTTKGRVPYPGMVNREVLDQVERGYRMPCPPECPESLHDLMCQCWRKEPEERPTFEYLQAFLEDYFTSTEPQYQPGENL

As for `COCc1cc(O)cc(Cl)c1O`, the IC50 in the assay on HL-60 is 6.7 µM; in the assay with MOLT-4 it was 64.7 µM; with A549, 56.5 µM; in the assay on Bel-7402, 58.1 µM; in assay [1] it was 8.5 µM.

With `COCc1cc(O)c(Cc2cc(O)c(Cc3cc(O)ccc3O)cc2O)cc1O`, the IC50 is 33.3 µM in the assay with HL-60; 5.5 µM in the assay with MOLT-4; 23.5 µM in the assay with A549; 57 µM in the assay with Bel-7402; 2.6 µM in assay [1].

In the case of `Oc1ccc(O)c(COCc2cc(O)ccc2O)c1`, the IC50 with HL-60 worked out at 5.5 µM; with MOLT-4, 5.6 µM; in the assay on A549, 18.2 µM; in the assay on Bel-7402, 57.3 µM; in assay [1], 4.6 µM.

With `Oc1ccc(O)c(COCc2cc(O)cc(Cl)c2O)c1`, the IC50 is 6.1 µM in the assay with HL-60; 5.8 µM with MOLT-4; 18.3 µM with A549; 62.3 µM in the assay on Bel-7402; 4.3 µM in assay [1].

As for `OCc1cc(O)c(Cc2cc(O)ccc2O)c(Cl)c1O`, the IC50 with HL-60 is 5.1 µM; in the assay with MOLT-4 it was 6.5 µM; in the assay on A549, 5.7 µM; with Bel-7402 it was 6 µM; in assay [1], 4.1 µM. Also, the values for the inhibition in assay [2] and in assay [3] were 35.9% and 31.8%, respectively.

In the case of `OCc1cc(OCc2cc(O)ccc2O)ccc1O`, the IC50 in the assay on HL-60 came out at 54.7 µM; in the assay with MOLT-4, 6.4 µM; with A549 it was 9.6 µM; in the assay with Bel-7402, 59 µM; in assay [1] it was 6.2 µM.

`OCc1cc(OCc2cc(O)ccc2O)cc(Cl)c1O`: the half-maximal inhibitory concentration (IC50) in the assay with HL-60 came to 5.3 µM; with MOLT-4, 5.5 µM; with A549, 14.3 µM; in the assay on Bel-7402, 38.5 µM; in assay [1], 4.4 µM.

As to `OCc1c(O)c(Cl)cc(O)c1Cc1cc(O)ccc1O`, the IC50 in the assay with HL-60 turned out to be 55 µM; in the assay with MOLT-4, 58.1 µM; with A549, 13.8 µM; with Bel-7402, 63.2 µM; in assay [1], 5.2 µM.

As to `COCc1cc(O)ccc1O`, the IC50 in the assay on HL-60 was 58.9 µM; in the assay with MOLT-4, 86.2 µM; with A549, greater than 100 µM; with Bel-7402, greater than 100 µM; in assay [1], 9.8 µM.

For the compound `COCc1cc(O)c(Cc2cc(O)ccc2O)cc1O`, the IC50 in the assay with HL-60 is 6.3 µM; in the assay with MOLT-4 it was 5.8 µM; with A549, 33.8 µM; with Bel-7402, 61.9 µM; in assay [1], 6.3 µM.
